Consider 13 compounds from article PMC3823688 (Journal of medicinal chemistry, 2013).

SMILES strings stand for the structures. In brackets after ≈: the same amount, converted by molar mass. Like-named read-outs stand apart in the source and are kept apart here.

The subject of experiment [1] is S. aureus ATCC 29213. As to the kind of experiment: MIC determination by double-dilution. It is filed as cell-based, Staphylococcus aureus.
Experiment [2] deals with chloramphenicol nitroreductase (CNR) (Haemophilus influenzae, UniProt Q57431). As to the kind of experiment: reduction of compounds by CNR. It is filed as biochemical, H. influenzae. To be noted: for relative activity of CNR on compound: initial rate normalized to 3 = 100%, 100 µM compound.
Experiment [3] has as its system AAC(6')-Ib'. Put plainly: acetylation of compounds by AAC. The experiment is classed as biochemical. The following applies: for relative activity of AAC(6')-Ib' on compound: initial rate normalized to 1 = 100%, 100 µM compound; for times less prone to deactivation by AAC(6')-Ib' than 1: relative to 1, stated jointly for both AAC(6') enzymes. The gist of the method: (§1)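 Acetyltransferase activity followed at 412 nm by Ellman's method, with CoASH release coupled to DTNB (2 mM), at 25 °C. Mix: test compound 100 µM, AcCoA 150 µM, enzyme 0.5 µM. Buffer: 50 mM MES pH 6.6 for AAC(6')/APH(2"), 50 mM Tris pH 7.5 for AAC(6')-Ib'. Read every 30 s for 1 h. Initial rates from first 2–5 min, normalized to parent aminoglycoside; triplicate.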

In experiment [4] the target is AAC(6')/APH(2") (Staphylococcus aureus, UniProt P0A0C1). Put plainly: acetylation of compounds by AAC. The following applies: for relative activity of AAC(6')/APH(2") (acetyltransferase) on compound: initial rate normalized to 1 = 100%, 100 µM compound; for times less prone to deactivation by AAC(6')/APH(2") than 1: relative to 1, stated jointly for both AAC(6') enzymes. The experiment is classed as biochemical. The gist of the method: as §1

Experiment [5] deals with E. coli S30 extracts (E. coli ribosomes). As to the kind of experiment: in vitro prokaryotic translation assay. It is filed as biochemical.
In experiment [6] the test system is tested bacterial strains. As to the kind of experiment: organism not typed. It is filed as cell-based.
Experiment [7] has as its system Tetrahymena ribozyme. The following applies: compared to parent antibiotic 1; cited from earlier work.
The target of experiment [8] is chloramphenicol phosphotransferase (CPT) (Streptomyces venezuelae, UniProt Q56148). Put plainly: phosphorylation of compounds by CPT. It is filed as biochemical. To be noted: compared to 3.
Experiment [9] concerns the target ANT(4') (Staphylococcus aureus, UniProt P05057). As to the kind of experiment: nucleotidylation of compounds by ANT. It is filed as biochemical, S. aureus. To be noted: initial rate normalized to 1 = 100%; 100 µM compound.

Sequence of AAC(6')/APH(2") (P0A0C1 whole entry): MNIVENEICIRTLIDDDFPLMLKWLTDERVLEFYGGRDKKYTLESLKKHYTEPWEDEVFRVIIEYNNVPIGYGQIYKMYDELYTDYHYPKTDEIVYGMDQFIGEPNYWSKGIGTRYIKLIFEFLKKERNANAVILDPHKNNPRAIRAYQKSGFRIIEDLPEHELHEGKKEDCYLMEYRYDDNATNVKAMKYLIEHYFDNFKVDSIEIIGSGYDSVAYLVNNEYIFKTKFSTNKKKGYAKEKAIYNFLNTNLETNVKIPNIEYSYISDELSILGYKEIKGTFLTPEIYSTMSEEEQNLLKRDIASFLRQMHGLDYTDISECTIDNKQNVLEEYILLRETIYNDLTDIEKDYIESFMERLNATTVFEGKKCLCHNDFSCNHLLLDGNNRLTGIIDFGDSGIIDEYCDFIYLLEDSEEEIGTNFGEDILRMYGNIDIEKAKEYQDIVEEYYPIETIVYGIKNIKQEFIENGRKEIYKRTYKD
Sequence of chloramphenicol nitroreductase (CNR) (Q57431 whole entry): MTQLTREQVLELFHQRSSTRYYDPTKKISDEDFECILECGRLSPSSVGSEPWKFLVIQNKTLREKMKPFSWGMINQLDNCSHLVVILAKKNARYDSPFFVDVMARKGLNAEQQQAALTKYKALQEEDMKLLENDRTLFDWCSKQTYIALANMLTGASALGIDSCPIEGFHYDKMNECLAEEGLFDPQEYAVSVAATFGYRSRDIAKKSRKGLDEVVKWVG
Sequence of ANT(4') (P05057 whole entry): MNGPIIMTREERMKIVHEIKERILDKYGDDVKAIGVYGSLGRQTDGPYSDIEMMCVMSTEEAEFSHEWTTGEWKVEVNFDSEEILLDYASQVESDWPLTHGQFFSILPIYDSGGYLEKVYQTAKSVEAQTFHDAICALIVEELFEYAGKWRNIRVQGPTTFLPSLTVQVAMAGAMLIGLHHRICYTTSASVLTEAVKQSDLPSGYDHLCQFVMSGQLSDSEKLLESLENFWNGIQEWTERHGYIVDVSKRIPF
Sequence of chloramphenicol phosphotransferase (CPT) (Q56148 5-178): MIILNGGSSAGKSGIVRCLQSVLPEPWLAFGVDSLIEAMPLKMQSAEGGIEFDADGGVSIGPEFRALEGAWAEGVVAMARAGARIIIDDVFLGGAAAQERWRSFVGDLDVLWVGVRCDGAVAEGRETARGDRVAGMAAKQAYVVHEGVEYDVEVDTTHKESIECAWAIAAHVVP

For the compound `O=C(CSCCOCCSSCCOCCSCC(=O)N[C@H](CO)[C@H](O)c1ccc([N+](=O)[O-])cc1)N[C@H](CO)[C@H](O)c1ccc([N+](=O)[O-])cc1` [Compound 26], the “fold more potent than 3 (MIC)” value in experiment [1] is given as “approximately 16 fold”. Further, in [2], the “relative activity of CNR on compound” value stood at 220%.

In the case of `CCC[C@@H]1C[C@@H](C(=O)NC([C@H]2O[C@H](SC)[C@H](O)[C@@H](O)[C@H]2O)[C@@H](C)SCCOCCSSCCOCCSCC(=O)N[C@@H](CO)[C@H](O)c2ccc([N+](=O)[O-])cc2)N(C)C1` (stereo partly shown) [Compound 24], the “relative activity of CNR on compound” value in experiment [2] was 174%.

For `CCC[C@@H]1C[C@@H](C(=O)NC([C@H]2O[C@H](SC)[C@H](O)[C@@H](O)[C@H]2O)[C@@H](C)SCCOCCSSCCOCCSC[C@H]2O[C@@H](O[C@@H]3[C@@H](O)[C@H](O[C@H]4O[C@H](CN)[C@@H](O)C[C@H]4N)[C@@H](N)C[C@H]3N)[C@H](O)[C@@H](N)[C@@H]2O)N(C)C1` (stereo partly shown) [Compound 18], in experiment [3], the “relative activity of AAC(6')-Ib' on compound” value is recorded as 20% and the “times less prone to deactivation by AAC(6')-Ib' than 1” value is listed as 2.5–5 times. Also, in experiment [4], the “relative activity of AAC(6')/APH(2") (acetyltransferase) on compound” value (“relative activity of AAC(6')/APH(2")” for short) amounted to 31% and the “times less prone to deactivation by AAC(6')/APH(2") than 1” value is 2.5–5 times.

In the case of `O=C(CSCCOCCS)N[C@H](CO)[C@H](O)c1ccc([N+](=O)[O-])cc1` [Compound 13], the “fold less potent than parent antibiotic 3 in in vitro translation” value in experiment [5] (relative to 3) was ~8 fold.

As to `CCC[C@@H]1C[C@@H](C(=O)N[C@H]([C@H]2O[C@H](SC)[C@H](O)[C@@H](O)[C@H]2O)[C@@H](C)SCCOCCS)N(C)C1` [Compound 9], the “IC50 fold higher than that of parent antibiotic 2, in vitro translation” value in experiment [5] (relative to 2, less potent) is given as “at least 5 fold”. Also, in experiment [6] (read-out: MIC values against seven of the tested strains), the MIC fell in the range of 1.2 to 9.4 µg/mL (≈ 2.28 to 17.8 µM).

Take `NC[C@H]1O[C@H](O[C@H]2[C@H](O)[C@@H](O[C@@H]3O[C@H](CSCCOCCSSCCOCCSC[C@H]4O[C@@H](O[C@@H]5[C@@H](O)[C@H](O[C@H]6O[C@H](CN)[C@@H](O)C[C@H]6N)[C@@H](N)C[C@H]5N)[C@H](O)[C@@H](N)[C@@H]4O)[C@@H](O)[C@H](N)[C@H]3O)[C@H](N)C[C@@H]2N)[C@H](N)C[C@@H]1O` [Compound 16]: in experiment [3], the “relative activity of AAC(6')-Ib' on compound” value is given as 39% and the “times less prone to deactivation by AAC(6')-Ib' than 1” value is given as 2.5–5 times. Also, in [4], the “relative activity of AAC(6')/APH(2")” value is given as 34% and the “times less prone to deactivation by AAC(6')/APH(2") than 1” value is given as 2.5–5 times. Moreover, in [7], the “inhibition of the activity of the Tetrahymena ribozyme (in words)” value is recorded as “significantly better inhibitor”.

Take `NC[C@H]1O[C@H](O[C@H]2[C@H](O)[C@@H](O[C@@H]3O[C@H](CSCCOCCSCC(=O)N[C@H](CO)[C@H](O)c4ccc([N+](=O)[O-])cc4)[C@@H](O)[C@H](N)[C@H]3O)[C@H](N)C[C@@H]2N)[C@H](N)C[C@@H]1O` [Compound 20]: in experiment [3], the “relative activity of AAC(6')-Ib' on compound” value is 37%.

For the compound `O=C(CSCCOCCSCC(=O)N[C@H](CO)[C@H](O)c1ccc([N+](=O)[O-])cc1)N[C@H](CO)[C@H](O)c1ccc([N+](=O)[O-])cc1` [Compound 25], in experiment [2] (compared to 3), the “substrate quality for CNR (in words)” value is reported as “poor substrate”. Besides, the “substrate quality for CPT (in words)” value in experiment [8] is listed as “poor substrate”.

Turning to `NC[C@H]1O[C@H](O[C@H]2[C@H](O)[C@@H](O[C@@H]3O[C@H](CSCCOCCSSCCOCCSCC(=O)N[C@H](CO)[C@H](O)c4ccc([N+](=O)[O-])cc4)[C@@H](O)[C@H](N)[C@H]3O)[C@H](N)C[C@@H]2N)[C@H](N)C[C@@H]1O` [Compound 22], the “relative activity of AAC(6')-Ib' on compound” value in [3] is 31%. Besides, the “relative activity of AAC(6')/APH(2")” value in experiment [4] stood at 34%. The “relative activity of CNR on compound” value in experiment [2] is listed as 117%.

`NC[C@H]1O[C@H](O[C@H]2[C@H](O)[C@@H](O[C@@H]3O[C@H](CSCCOCCS)[C@@H](O)[C@H](N)[C@H]3O)[C@H](N)C[C@@H]2N)[C@H](N)C[C@@H]1O` [Compound 6]: in experiment [9], the “relative activity of ANT(4') on compound” value was 49%.

In the case of `CCC[C@@H]1C[C@@H](C(=O)NC([C@H]2O[C@H](SC)[C@H](O)[C@@H](O)[C@H]2O)[C@@H](C)SCCOCCSCC(=O)N[C@H](CO)[C@H](O)c2ccc([N+](=O)[O-])cc2)N(C)C1` (stereo partly shown) [Compound 23], the “relative activity of CNR on compound” value in [2] was 133%.

With `NC[C@H]1O[C@H](O[C@H]2[C@H](O)[C@@H](O[C@H]3O[C@H](CO)[C@@H](O)[C@H](N)[C@H]3O)[C@H](N)C[C@@H]2N)[C@H](N)C[C@@H]1O` [Compound 1, tobramycin, reference compound], the “relative activity of ANT(4') on compound” value in experiment [9] was 100%.

Regarding `CCC[C@@H]1C[C@@H](C(=O)NC([C@H]2O[C@H](SC)[C@H](O)[C@@H](O)[C@H]2O)[C@@H](C)SCCOCCSSCCOCCS[C@H](C)C(NC(=O)[C@@H]2C[C@@H](CCC)CN2C)[C@H]2O[C@H](SC)[C@H](O)[C@@H](O)[C@H]2O)N(C)C1` (stereo partly shown) [Compound 10], the MIC in [6] (read-out: MICs against eight of the tested bacterial strains) fell in the range of 0.6 to 9.4 µg/mL (≈ 0.571 to 8.94 µM).
